# Experimental data pooled from the literature.
# Protocols differ between the studies behind these lines.
# Matrix: PAMPA
Compound,conditions,Papp [×10⁻⁶ cm/s]
CCOC(=O)c1ccc(O)cc1,"5 µM, pH 7.4",4.72
Cc1c(S(=O)(=O)N2CCc3c(cnn3C)C2)cc(C(=O)NCc2cccnc2N2CCCC2)n1C,,25
O=C(O)c1cc(/N=N/c2ccc(S(=O)(=O)Nc3ccccn3)cc2)ccc1O,4 h,0.077
CC(C)(C)OC(=O)c1ccc(O)cc1,"5 µM, pH 7.4",4.04
Cc1c(S(=O)(=O)N2CCc3[nH]ncc3C2)cc(C(=O)NCc2cccnc2N2CCCC2)n1C,,14.4
C=C(CC(=O)OC)C(=O)OCOC(=O)C(C)(C)C,"10 µM, 4 h, pH 7.4",> 10
Cc1c(S(=O)(=O)N2CCn3nccc3C2)cc(C(=O)NCc2c(F)ccc3cnn(C)c23)n1C,,25
C=C(CC(=O)OCOC(=O)C(C)(C)C)C(=O)O,"10 µM, 4 h, pH 7.4",< 1
Cc1c(S(=O)(=O)N2CCn3cccc3C2)cc(C(=O)NCc2cccnc2N2CCCC2)n1C,,27.6
C=C(CC(=O)OC)C(=O)OCOC(=O)OC(C)C,"10 µM, 4 h, pH 7.4",> 10
CCCCC(CC)COC(=O)c1ccc(O)cc1 (stereo not drawn),"5 µM, pH 7.4",1.49
C=C(CC(=O)OCOC(=O)C(C)(C)C)C(=O)OC,"10 µM, 4 h, pH 7.4",> 10
Cc1[nH]c(C)c(S(=O)(=O)Nc2ccc(C(F)(F)F)c(Cl)c2)c1C(=O)N1CCC(F)(F)C1,,7.3
C=C(CC(=O)OC)C(=O)OCc1oc(=O)oc1C,"10 µM, 4 h",~15
CCCCOC(=O)c1ccc(O)cc1,"5 µM, pH 7.4",5.68
